An excerpt weighted towards active compounds, which were near 3.8% of everything screened.
CHO parental Ca: signal in parental CHO cells, OX1R antagonist counter-screen. parental CHO-K1, ATP-induced calcium, Fluo-8 fluorescence. inhibition, % at 5.6 µM. hit rate 0.63% among 330,000;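 active means inhibition above that plate's mean sample inhibition plus 3 SD, cut at about 26% in these data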;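 further: 0% = ATP-challenged DMSO wells and 100% = DMSO wells without ATP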
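test system = CHO parental line | reagent = ATP stimulus | measured by = intracellular calcium via Fluo-8 no-wash fluorescent dye | control set = ATP and no-ATP DMSO wells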
OX1R antag-1: blocks the human orexin 1 receptor; O43613; OX1R-expressing cells, FRET antagonist read-out; inhibition, % at 6.6 µM; hit rate 1.8% among 330,000; AID 485270; in the data active means inhibition mostly above about 38%, no sharp cut-off; inactive means mostly below about 40%;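 further: 0% = agonist challenge alone and 100% = reference antagonist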
Target sequence (O43613 whole entry, looked up): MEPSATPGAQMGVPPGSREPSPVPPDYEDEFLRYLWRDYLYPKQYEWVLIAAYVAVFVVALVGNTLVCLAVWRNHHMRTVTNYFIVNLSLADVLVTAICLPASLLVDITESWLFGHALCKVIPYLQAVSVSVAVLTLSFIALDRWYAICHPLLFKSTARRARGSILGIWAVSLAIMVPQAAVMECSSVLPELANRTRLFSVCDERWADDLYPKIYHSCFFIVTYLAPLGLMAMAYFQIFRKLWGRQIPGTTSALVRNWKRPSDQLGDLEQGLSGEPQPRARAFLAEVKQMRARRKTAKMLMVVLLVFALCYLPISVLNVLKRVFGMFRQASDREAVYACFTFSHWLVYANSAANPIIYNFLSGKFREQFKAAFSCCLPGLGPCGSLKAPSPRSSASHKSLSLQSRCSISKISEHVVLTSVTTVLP
MPTP inh: permeability transition pore inhibition; isolated mouse mitochondria, Ca2+ swelling absorbance, 30 min; hit rate 1.4% among 360,000; inhibition, % at 10 µM; AID 602449;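 active means inhibition of 50% or more, scaled per plate between neutral and stimulator controls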;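 further: 0% = DMSO wells given calcium and 100% = 1 mM EGTA wells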
GPR7 antagonist: human neuropeptides B/W receptor 1 antagonism. GPR7-expressing cells, fluorescence antagonist assay. inhibition, % at 4.4 µM. hit rate 1.1% among 290,000; in the data active means inhibition above about 16%, passing the limit was not always enough;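 further: cells stimulated with the agonist NPW; 0% = agonist with vehicle and 100% = vehicle without agonist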
OX1R antag-2: human HCRTR1 antagonism. inhibition, % at 5 µM. hit rate 0.43% among 330,000. CHO/OX1R cells, Fluo-8 calcium fluorescence, orexin A;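 active means inhibition above its plate's threshold, mean inhibition of all tested compounds on the plate plus 3 SD, cut at about 37% in these data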;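 further: 0% = orexin A challenge wells and 100% = SB-334867-A antagonist wells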
OX1R HTRF conf: confirmation of human orexin 1 receptor antagonists, HTRF format; shares compounds with OX1R antag-1; OX1R-expressing cells, HTRF antagonist assay; inhibition, % at 6.6 µM; hit rate 49% among 1,800; AID 492964; in the data active means inhibition above about 55%;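 further: CHO cells expressing OX1R stimulated with orexin A at about EC80; 0% = agonist challenge alone and 100% = reference antagonist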
CHO-K1 HTRF cnt: signal in parental CHO-K1 cells, OX1R antagonist counter-screen; shares compounds with OX1R antag-1; HTRF counterscreen; inhibition, % at 6.6 µM; hit rate 48% among 1,800; in the data active means inhibition above about 17%;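 further: 0% = agonist challenge with vehicle and 100% = vehicle alone without agonist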
MPTP counter: Rhodamine 123 counter-screen of mitochondrial pore hits. shares compounds with MPTP inh. isolated mitochondria, membrane potential, Rhodamine 123 fluorescence. inhibition, % at 10 µM. hit rate 78% among 5,000. AID 624504; in the data active means inhibition above about 22%;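 further: 0% = DMSO vehicle and 100% = positive control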
MPTP swell DR: dose response confirmation of mitochondrial permeability transition pore inhibitors | isolated mitochondria swelling, absorbance | hit rate 58% among 780 | shares compounds with MPTP inh | IC50, µM | AID 651561; in the data active means IC50 below about 20 µM
MPTP cs DR: active in counter-screen for permeability transition pore inhibitors; shares compounds with MPTP inh; isolated mitochondria counterscreen, fluorescence read-out; IC50, µM; hit rate 49% among 780; AID 651564; in the data active means IC50 below about 80 µM
An asterisk follows results filed as active; . = not tested or not shown.

SMILES	CHO parental Ca	OX1R antag-1	MPTP inh	GPR7 antagonist	OX1R antag-2	OX1R HTRF conf	CHO-K1 HTRF cnt	MPTP counter	others
CN(C(=O)COC(=O)c1ccc2c(=O)n3c(nc2c1)CCC3)C1CCS(=O)(=O)C1 (configuration not stated)	-3.0	2.7	3.4	3.6	7.0	.	.	.
Cc1cc(Cl)c(S(=O)(=O)NC2CCCC2)cc1OCC(=O)NC1CCCCC1	23.0	17.4	80.1*	10.7	18.5	.	.	71.5*
C[C@H](NC(=O)C1CC(=O)N(c2ccc3c(c2)OCCO3)C1)C(=O)NCc1ccco1 (some centres not stated)	1.1	8.1	-2.6	-5.1	4.0	.	.	.
COC(=O)c1ccc(NC(=O)Nc2ccc(F)cc2F)cc1	1.9	25.7	85.8*	12.3	-30.8	.	.	95.6*
O=C(/C=C/c1cccnc1)/C=C/c1cccnc1	.	.	1.2	16.4	.	.	.	.
CC(C)c1ccc(OCC(=O)NCCO)cc1	6.9	8.8	0.9	-0.3	-13.2	.	.	.
Cc1ccc(Nc2nc3nonc3[nH]c2=O)cc1C	16.5	78.2*	69.4*	12.3	17.1	33.2	6.8	101.7*
CSc1nc2ccc(NS(=O)(=O)c3ccc(Br)s3)cc2s1	-10.6	22.4	84.1*	-12.6	-5.3	.	.	75.2*
COc1cc(/C=C/c2sc3ccccc3[n+]2CCCS(=O)(=O)[O-])ccc1O	5.7	86.2*	56.0*	15.6	9.3	58.9*	99.1*	-11.4
Cc1cc(-n2c(=O)c(C#N)cc3c(=O)n4ccccc4nc32)no1	-8.3	127.9*	0.7	-6.2	-16.6	46.2	74.9*	.
O=C(NC(=S)Nc1cnc2ccccc2c1)c1ccccc1	-21.8	7.7	1.0	-2.0	-36.1	.	.	.
CC[n+]1c(/C=C/c2ccc(N(C)C)cc2)ccc2ccccc21	33.1	94.0*	141.0*	6.7	20.4	82.5*	103.5*	55.1*
O=C(NNc1c2ccccc2nc2ccccc12)c1ccccc1O	4.3	84.1*	87.2*	-1.4	0.9	61.0*	1.1	42.5*
C[C@H]1CN(c2ccc(Br)cc2)C(=O)[C@@H]1CC(=O)Nc1ccccc1	.	.	-4.3	.	.	.	.	.
Cc1ccc(-n2nc(C(=O)O)c3ccccc3c2=O)cc1C	-10.2	0.7	-0.2	-16.0	-9.9	.	.	.
COc1ccc(CNC(=O)c2ccc(CS(=O)(=O)c3ccc(C)cc3)o2)cc1	-12.4	4.8	-1.9	-1.5	-9.7	.	.	.
CC(NC(=O)Nc1ccc(Br)cc1)C(C)(C)C (configuration not stated)	-0.4	12.1	78.5*	-6.1	6.0	.	.	92.7*
CC(=O)c1ccc(NC(=O)Nc2ccc3c(c2)N(C)C(=O)CS3)cc1	-1.1	78.8*	96.3*	-5.7	-15.2	18.8	10.5	77.3*
N#C/C(=N\Nc1ccc(S(=O)(=O)N2CCc3ccccc32)cc1)C(N)=S	6.9	106.0*	99.2*	-15.5	-3.9	40.9	20.9*	67.3*
c1ccc2sc(NC3=NCN(C4CCCCCC4)CN3)nc2c1	-17.1	8.1	94.7*	-17.7	-14.4	.	.	20.0
CN(C)c1ccc(N=Nc2ccc(C(=O)O)cc2)cc1	-2.5	16.5	2.7	3.6	-11.6	.	.	.
COc1cc2[nH]c(=S)nc(NCc3ccccn3)c2cc1OC	.	.	1.3	-11.1	.	.	.	.
c1ccc(CNc2nc(-c3cccs3)nc3ccccc23)cc1	.	.	50.6*	-15.0	.	.	.	57.6*
O=C(C=Cc1cccc(O)c1)c1ccccc1O	.	.	5.5	.	.	.	.	.
CCC/C(=N/NC(=O)c1ccccc1Cl)c1ccccc1	0.9	-7.5	0.1	-6.7	-63.8	.	.	.
SMILES	CHO parental Ca	OX1R antag-1	MPTP inh	GPR7 antagonist	OX1R antag-2	OX1R HTRF conf	CHO-K1 HTRF cnt	MPTP counter	others
CCOC(=O)c1cnc(-c2ccccc2)nc1Oc1cccc(Cl)c1	-1.7	13.8	-2.5	-2.9	-19.9	.	.	.
CCOC(=O)C1CCN(C(=O)c2ccc3c(c2)S(=O)(=O)c2ccccc2C3=O)CC1	-30.1	31.8	-0.3	-20.1	-41.9	.	.	.
CCCCNc1ccc(C(=O)OCCOCCOCCOCCOCCOCCOCCOCCOCCOC)cc1	-16.8	16.4	-1.1	.	-20.4	.	.	.
COc1ccc(CCC(=O)Nc2ccc(Cl)c(S(=O)(=O)N3CCCC3)c2)cc1	52.6*	25.8	96.3*	20.6*	35.5	.	.	85.0*
CC(=O)c1sc(NC(=O)C2(F)C(F)(F)C(F)(F)C(F)(F)C(F)(F)C2(F)F)nc1C	15.9	79.9*	94.7*	11.4	35.1	70.8*	26.2*	91.2*
CC(C)(C)c1ccc(S(=O)(=O)/N=C2\C=C(NS(=O)(=O)c3ccccc3)C(=O)c3ccccc32)cc1	-33.6	88.1*	99.3*	-5.9	-17.7	47.4	4.1	25.1*
CC(=O)c1c(C)[nH]c(C(=O)COC(=O)c2cc(C)oc2C)c1C	-4.6	14.7	1.7	.	18.0	.	.	.
CCN1C(=O)c2cccc3c(NS(=O)(=O)c4ccc(NC(C)=O)cc4)ccc1c23	-9.5	10.7	8.6	-6.4	-3.2	.	.	.
O=C(NC1CCCC1)C1c2ccccc2OCC(=O)N1Cc1cccnc1 (configuration not stated)	.	.	-0.1	.	.	.	.	.
COC(=O)c1sc(NC(=O)c2ccc([N+](=O)[O-])o2)c(C#N)c1C	9.1	91.5*	91.7*	-12.1	19.4	64.0*	29.6*	81.2*
Cc1cc(N2CCN(c3nc4ccccc4s3)CC2)n2ncnc2n1	27.6	36.2	82.1*	14.8	13.1	.	.	72.8*
COc1ccc(C(C(=O)NC2CCCCC2)N2CCC3(CC2)OCCO3)cc1 (configuration not stated)	0.5	89.1*	-0.9	-9.5	-3.0	14.0	1.7	.
N#C/C(=N\Nc1ccc([N+](=O)[O-])cc1)C(N)=S	8.3	89.8*	85.8*	4.2	17.2	64.2*	50.9*	62.0*
COc1cccc(NC(=O)Cn2nnc(-c3ccccc3N)n2)c1	-6.3	8.0	1.5	-2.6	-11.7	.	.	.
CN(C)c1ccc(N=Nc2nc3ccccc3n2C)cc1	-9.4	105.9*	66.2*	14.0	15.1	107.0*	29.1*	-32.4
O=C(N/N=C\c1ccc[nH]1)C1COc2ccccc2O1 (configuration not stated)	-12.6	14.1	3.5	-4.4	-10.4	.	.	.
CCCC(=O)N1CCCC(c2cc(C(=O)NCc3cccnc3)no2)C1 (configuration not stated)	.	.	-0.1	.	.	.	.	.

From PubChem BioAssay
